13 molecules from ChEMBL document CHEMBL3400072, “Synthesis, biological evaluation and docking analysis of a new series of methylsulfonyl and sulfamoyl acetamides and ethyl acetates as potent COX-2 inhibitors” (Bioorg Med Chem, 2015) can be followed below.

Molecules are shown by their SMILES. Active and inactive are the calls of the source. The rule behind the calls is not given here.

In general, inhibition refers to the drop in the measured response relative to a control, in per cent. By IC50 is commonly meant the point on the concentration scale where inhibition reaches its midpoint.

The first experiment relates to Mus musculus. The experiment in a line: Analgesic activity in Swiss albino mouse model assessed as reduction of acetic acid-induced writhes at 30 mg/kg, po administered 30 mins prior to acetic acid challenge measured after 5 mins for 10 mins relative to vehicle-treated control.
Conditions: not given
The class given is functional. Also on record: scale not given: the % may be the effect or the level left. The procedure, abridged: (§1)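 Male Swiss albino mice (23–25 g), standard diet and water ad libitum, 23 °C, 12 h light/dark cycle. Oral dosing (1–40 mg/kg range), with carboxymethylcellulose (CMC) as vehicle, 30 min before ip injection of 0.6% acetic acid (10 mL/kg). Stretching movements counted for 10 min, beginning 5 min after acetic acid. Results given as writhe count and % reduction versus vehicle-treated mice.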
Take `CCOC(=O)Cc1cc(-c2ccc(S(N)(=O)=O)cc2)n(-c2cccc(F)c2)c1C`: the Activity came to 33.5%.
On to `CCCNC(=O)Cc1cc(-c2ccc(S(N)(=O)=O)cc2)n(-c2ccc(F)cc2)c1C`, for which the Activity was determined as 39.1%.
Same read-out and setting: the figure for `CCCNC(=O)Cc1cc(-c2ccc(S(C)(=O)=O)cc2)n(-c2cccc(F)c2)c1C` is 9.9%.
Still for that read-out and setting: the figure for `Cc1c(CC(=O)NC(C)C)cc(-c2ccc(S(N)(=O)=O)cc2)n1-c1cccc(F)c1` is 31.6%; for `CCCNC(=O)Cc1cc(-c2ccc(S(N)(=O)=O)cc2)n(-c2cccc(F)c2)c1C` it is 12.2%; for `Cc1c(CC(=O)NC(C)C)cc(-c2ccc(S(C)(=O)=O)cc2)n1-c1ccc(F)cc1` it is 48.7%.
On the same count and under the same terms, then `Cc1c(CC(=O)NC(C)C)cc(-c2ccc(S(C)(=O)=O)cc2)n1-c1cccc(F)c1`, with 25.3%; and `Cc1c(CC(=O)NC(C)C)cc(-c2ccc(S(N)(=O)=O)cc2)n1-c1ccc(F)cc1`, with 43.7%.

In another experiment the target is T1, Prostaglandin G/H synthase 1 (Ovis aries) (UniProt P05979).
T1 sequence (whole entry): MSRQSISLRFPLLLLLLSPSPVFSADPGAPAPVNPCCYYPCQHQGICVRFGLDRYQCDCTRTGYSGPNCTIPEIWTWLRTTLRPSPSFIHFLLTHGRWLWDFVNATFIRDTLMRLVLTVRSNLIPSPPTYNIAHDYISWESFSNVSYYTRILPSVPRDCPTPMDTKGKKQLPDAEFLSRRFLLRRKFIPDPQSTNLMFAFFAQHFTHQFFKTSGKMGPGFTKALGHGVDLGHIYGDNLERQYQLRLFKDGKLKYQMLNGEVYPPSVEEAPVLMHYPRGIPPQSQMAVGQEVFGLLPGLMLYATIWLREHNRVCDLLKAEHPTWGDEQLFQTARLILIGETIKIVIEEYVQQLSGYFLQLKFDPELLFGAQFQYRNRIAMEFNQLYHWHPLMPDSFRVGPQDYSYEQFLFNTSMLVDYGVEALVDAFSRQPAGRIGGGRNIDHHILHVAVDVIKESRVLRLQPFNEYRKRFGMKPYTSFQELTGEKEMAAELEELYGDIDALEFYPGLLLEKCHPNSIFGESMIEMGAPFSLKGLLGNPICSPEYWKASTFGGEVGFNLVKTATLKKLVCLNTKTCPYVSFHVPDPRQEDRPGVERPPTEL
The conditions noted are these: at 10 µM.
As for `CCOC(=O)Cc1cc(-c2ccc(S(N)(=O)=O)cc2)n(-c2cccc(F)c2)c1C`, the inhibition result is “inactive”.
Same read-out and setting: the entry for `CCCNC(=O)Cc1cc(-c2ccc(S(N)(=O)=O)cc2)n(-c2cccc(F)c2)c1C` is “inactive”; for `Cc1c(CC(=O)NC(C)C)cc(-c2ccc(S(C)(=O)=O)cc2)n1-c1ccc(F)cc1` it is 36%.
On the same count and under the same terms, the entry for `CCOC(=O)Cc1cc(-c2ccc(S(N)(=O)=O)cc2)n(-c2ccc(F)cc2)c1C` is “inactive”.

The subject of the next experiment is Mus musculus. The experiment can be described thus: Analgesic activity in Swiss albino mouse model assessed as reduction of acetic acid-induced writhes at 10 mg/kg, po administered 30 mins prior to acetic acid challenge measured after 5 mins for 10 mins relative to vehicle-treated control. The class given is functional. Also on record: scale not given: the % may be the effect or the level left.
Conditions: not given
The procedure, abridged: as §1
On to `Cc1ccc(-c2cc(C(F)(F)F)nn2-c2ccc(S(N)(=O)=O)cc2)cc1` [CELECOXIB], for which the Activity is 57.4%.
Still for that read-out and setting: the figure for `CCOC(=O)Cc1cc(-c2ccc(S(N)(=O)=O)cc2)n(-c2cccc(F)c2)c1C` is 26%.
As for `CCCNC(=O)Cc1cc(-c2ccc(S(N)(=O)=O)cc2)n(-c2ccc(F)cc2)c1C`, the Activity is 8.3%.
The same measure, in the same setting: the figure for `CCCNC(=O)Cc1cc(-c2ccc(S(C)(=O)=O)cc2)n(-c2cccc(F)c2)c1C` is 12.2%.
Still for that read-out and setting: then `Cc1c(CC(=O)NC(C)C)cc(-c2ccc(S(N)(=O)=O)cc2)n1-c1cccc(F)c1`, with 29.3%; and `Cc1c(CC(=O)NC(C)C)cc(-c2ccc(S(C)(=O)=O)cc2)n1-c1ccc(F)cc1`, with 12.2%; and `Cc1c(CC(=O)NC(C)C)cc(-c2ccc(S(C)(=O)=O)cc2)n1-c1cccc(F)c1`, with 3.6%.
Same read-out and setting: then `Cc1c(CC(=O)NC(C)C)cc(-c2ccc(S(N)(=O)=O)cc2)n1-c1ccc(F)cc1`, with 36.5%.
`Cc1c(CC(=O)O)cc(-c2ccc(S(N)(=O)=O)cc2)n1-c1cccc(F)c1`: the Activity is recorded as 9.5%.
Same read-out and setting: then `CCOC(=O)Cc1cc(-c2ccc(S(N)(=O)=O)cc2)n(-c2ccc(F)cc2)c1C`, with 10.4%; and `CCCNC(=O)Cc1cc(-c2ccc(S(C)(=O)=O)cc2)n(-c2ccc(F)cc2)c1C`, with 29.9%.
For `Cc1c(CC(=O)O)cc(-c2ccc(S(N)(=O)=O)cc2)n1-c1ccc(F)cc1`, the Activity is recorded as 16.9%.

For another experiment, the target named is T2, Prostaglandin G/H synthase 2 (Homo sapiens, UniProt P35354).
T2 sequence (P35354 whole entry): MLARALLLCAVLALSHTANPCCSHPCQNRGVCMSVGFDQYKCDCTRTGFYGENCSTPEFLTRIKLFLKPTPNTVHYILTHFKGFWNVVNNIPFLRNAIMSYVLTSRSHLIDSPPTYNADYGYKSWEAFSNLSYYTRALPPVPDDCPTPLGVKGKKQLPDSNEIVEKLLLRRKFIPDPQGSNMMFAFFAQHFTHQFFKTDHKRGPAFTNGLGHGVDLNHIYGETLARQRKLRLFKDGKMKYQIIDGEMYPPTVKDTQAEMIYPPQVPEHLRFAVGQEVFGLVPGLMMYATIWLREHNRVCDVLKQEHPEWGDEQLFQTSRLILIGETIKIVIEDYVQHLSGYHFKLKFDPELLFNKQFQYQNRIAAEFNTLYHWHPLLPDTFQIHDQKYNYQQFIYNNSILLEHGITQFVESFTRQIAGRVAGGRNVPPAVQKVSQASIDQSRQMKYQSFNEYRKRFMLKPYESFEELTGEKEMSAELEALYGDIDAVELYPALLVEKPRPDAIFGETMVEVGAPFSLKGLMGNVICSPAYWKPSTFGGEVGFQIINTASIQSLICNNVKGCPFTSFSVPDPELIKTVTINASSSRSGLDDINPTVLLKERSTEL
The experiment can be described thus: Inhibition of human recombinant COX2 using […] as substrate after 10 mins by EIA.
Conditions: not given
As to `CCOC(=O)Cc1cc(-c2ccc(S(N)(=O)=O)cc2)n(-c2cccc(F)c2)c1C`, the IC50 was 0.92 µM.
Still for that read-out and setting: then `CCCNC(=O)Cc1cc(-c2ccc(S(N)(=O)=O)cc2)n(-c2cccc(F)c2)c1C`, with 5.78 µM; and `Cc1c(CC(=O)NC(C)C)cc(-c2ccc(S(C)(=O)=O)cc2)n1-c1ccc(F)cc1`, with 4.91 µM; and `Cc1c(CC(=O)NC(C)C)cc(-c2ccc(S(C)(=O)=O)cc2)n1-c1cccc(F)c1`, with 7 µM.
For the molecule `CCOC(=O)Cc1cc(-c2ccc(S(N)(=O)=O)cc2)n(-c2ccc(F)cc2)c1C`, the 50% inhibitory concentration (IC50) worked out at 1.07 µM.

Another experiment has as its target T3, Prostaglandin G/H synthase 2 (Homo sapiens) (UniProt P35354).
T3 sequence (whole entry): T2 sequence (P35354 whole entry)
To be noted: at 10 µM.
Molecule `CCOC(=O)Cc1cc(-c2ccc(S(N)(=O)=O)cc2)n(-c2cccc(F)c2)c1C` had an inhibition of 89%.
Still for that read-out and setting: the figure for `CCCNC(=O)Cc1cc(-c2ccc(S(N)(=O)=O)cc2)n(-c2ccc(F)cc2)c1C` is 62%; for `CCCNC(=O)Cc1cc(-c2ccc(S(C)(=O)=O)cc2)n(-c2cccc(F)c2)c1C` it is 43%.
The same measure, in the same setting: the figure for `Cc1c(CC(=O)NC(C)C)cc(-c2ccc(S(N)(=O)=O)cc2)n1-c1cccc(F)c1` is 49%; for `CCCNC(=O)Cc1cc(-c2ccc(S(N)(=O)=O)cc2)n(-c2cccc(F)c2)c1C` it is 96%; for `Cc1c(CC(=O)NC(C)C)cc(-c2ccc(S(C)(=O)=O)cc2)n1-c1ccc(F)cc1` it is 95%.
Still for that read-out and setting: then `Cc1c(CC(=O)NC(C)C)cc(-c2ccc(S(C)(=O)=O)cc2)n1-c1cccc(F)c1`, with 74%.
Take `Cc1c(CC(=O)NC(C)C)cc(-c2ccc(S(N)(=O)=O)cc2)n1-c1ccc(F)cc1`: the inhibition worked out at 48%.
The molecule `Cc1c(CC(=O)O)cc(-c2ccc(S(N)(=O)=O)cc2)n1-c1cccc(F)c1` yielded an inhibition of 65%.
Molecule `CCOC(=O)Cc1cc(-c2ccc(S(N)(=O)=O)cc2)n(-c2ccc(F)cc2)c1C` gave an inhibition of 82%.
`CCCNC(=O)Cc1cc(-c2ccc(S(C)(=O)=O)cc2)n(-c2ccc(F)cc2)c1C`: the inhibition turned out to be 65%.
Still for that read-out and setting: then `Cc1c(CC(=O)O)cc(-c2ccc(S(N)(=O)=O)cc2)n1-c1ccc(F)cc1`, with 65%.

For another experiment, the system named is Mus musculus. The experiment can be described thus: Analgesic activity in Swiss albino mouse model assessed as reduction of acetic acid-induced writhes at 40 mg/kg, po administered 30 mins prior to acetic acid challenge measured after 5 mins for 10 mins relative to vehicle-treated control. The class given is functional. More on the design: scale not given: the % may be the effect or the level left.
Conditions: not given
The procedure, abridged:
as §1
On to `CCOC(=O)Cc1cc(-c2ccc(S(N)(=O)=O)cc2)n(-c2ccc(F)cc2)c1C`, for which the Activity came out at 62.3%.
Still for that read-out and setting: then `Cc1c(CC(=O)O)cc(-c2ccc(S(N)(=O)=O)cc2)n1-c1ccc(F)cc1`, with 49.1%.

The next experiment concerns Mus musculus. The experiment in a line: Analgesic activity in po dosed Swiss albino mouse model assessed as reduction of acetic acid-induced writhes administered 30 mins prior to acetic acid challenge measured after 5 mins for 10 mins relative to vehicle-treated control.
Conditions: not given
It is filed as functional, organism-based. The gist of the method:
as §1
For the molecule `CCOC(=O)Cc1cc(-c2ccc(S(N)(=O)=O)cc2)n(-c2ccc(F)cc2)c1C`, the Activity result was “Dose-dependent effect”.

Another experiment relates to Mus musculus. The experiment can be described thus: Analgesic activity in Swiss albino mouse model assessed as reduction of acetic acid-induced writhes at 20 mg/kg, po administered 30 mins prior to acetic acid challenge measured after 5 mins for 10 mins relative to vehicle-treated control. More on the design: scale not given: the % may be the effect or the level left.
Conditions: not given
It is filed as functional. The procedure, abridged:
as §1
For `CCOC(=O)Cc1cc(-c2ccc(S(N)(=O)=O)cc2)n(-c2ccc(F)cc2)c1C`, the Activity was determined as 24.8%.
For `Cc1c(CC(=O)O)cc(-c2ccc(S(N)(=O)=O)cc2)n1-c1ccc(F)cc1`, the Activity is reported as 33.1%.

The next experiment deals with Mus musculus. The experiment can be described thus: Analgesic activity in Swiss albino mouse model assessed as reduction of acetic acid-induced writhes at 3 mg/kg, po administered 30 mins prior to acetic acid challenge measured after 5 mins for 10 mins relative to vehicle-treated control. It is filed as functional. Also on record: scale not given: the % may be the effect or the level left.
Conditions: not given
The gist of the method:
as §1
`CCCNC(=O)Cc1cc(-c2ccc(S(N)(=O)=O)cc2)n(-c2ccc(F)cc2)c1C`: the Activity worked out at 3.9%.
Consider `Cc1c(CC(=O)NC(C)C)cc(-c2ccc(S(N)(=O)=O)cc2)n1-c1cccc(F)c1`, for which the Activity was determined as 11.5%.
Same read-out and setting: then `Cc1c(CC(=O)NC(C)C)cc(-c2ccc(S(N)(=O)=O)cc2)n1-c1ccc(F)cc1`, with 16.1%.
On the same count and under the same terms, the figure for `CCCNC(=O)Cc1cc(-c2ccc(S(C)(=O)=O)cc2)n(-c2ccc(F)cc2)c1C` is 10.2%.
